Laboratory results as given in ChEMBL document CHEMBL1125690, “Quinazoline antifolate thymidylate synthase inhibitors: heterocyclic benzoyl ring modifications” (J Med Chem, 1991).
pIC50: −log10 of the molar value.

Key:
Thymidylate synthase = Thymidylate synthase (Mus musculus, UniProt P07607); assay: In vitro inhibition of partially purified L1210 thymidylate synthase (TS).
L1210 = assay: In vitro inhibition of L1210 cell growth in culture.; type: functional, cell-based; conditions: Mus musculus
How it was run: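 L1210 mouse leukaemia cells grown in culture. The value reported is the IC50 for inhibition of cell growth.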

Thymidylate synthase, sequence (P07607 whole entry): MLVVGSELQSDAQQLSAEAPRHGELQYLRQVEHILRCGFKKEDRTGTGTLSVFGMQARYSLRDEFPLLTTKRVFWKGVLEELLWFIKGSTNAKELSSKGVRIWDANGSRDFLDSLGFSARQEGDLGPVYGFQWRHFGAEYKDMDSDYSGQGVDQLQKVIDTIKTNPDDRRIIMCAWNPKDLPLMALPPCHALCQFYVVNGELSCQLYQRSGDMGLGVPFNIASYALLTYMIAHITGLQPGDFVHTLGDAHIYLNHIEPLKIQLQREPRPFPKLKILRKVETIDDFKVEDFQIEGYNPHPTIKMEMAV

Row | SMILES | pIC50 (Thymidylate synthase) | pIC50 (L1210)
1 | Cc1nc2ccc(CN(C)c3ccc(C(=O)N[C@@H](CCC(=O)O)C(=O)O)cn3)cc2c(=O)[nH]1 | 5.37 | 5.80
2 | CCCN(Cc1ccc2nc(C)nc(O)c2c1)c1ccc(C(=O)N[C@H](CCC(=O)O)C(=O)O)s1 | 5.73 | 6.40
3 | CN(Cc1ccc2nc(CF)nc(O)c2c1)c1ccc(C(=O)N[C@H](CCC(=O)O)C(=O)O)s1 | 5.87 | 7.80
4 | Cc1nc(O)c2cc(CN(C)c3ccc(C(=O)N[C@H](CCC(=O)O)C(=O)O)s3)ccc2n1 |  | 8.15
5 | C#CCN(Cc1ccc2nc(C)[nH]c(=O)c2c1)c1ccc(C(=O)N[C@@H](CCC(=O)O)C(=O)O)nc1 | 7.40 | 7.22
6 | Cc1nc2ccc(CN(C)c3cnc(C(=O)N[C@@H](CCC(=O)O)C(=O)O)nc3)cc2c(=O)[nH]1 | 5.63 | 5.85
7 | Cc1nc(O)c2cc(CN(CCCO)c3cnc(C(=O)N[C@H](CCC(=O)O)C(=O)O)s3)ccc2n1 | 5.76 | 7.22
8 | Cc1nc(O)c2cc(CN(CCO)c3ccc(C(=O)N[C@H](CCC(=O)O)C(=O)O)s3)ccc2n1 | 5.92 | 7.00
9 | Cc1nc(O)c2cc(CN(CCCO)c3ccc(C(=O)N[C@H](CCC(=O)O)C(=O)O)s3)ccc2n1 | 5.47 | 5.52
10 | Cc1nc(O)c2cc(CNc3ccc(C(=O)N[C@H](CCC(=O)O)C(=O)O)s3)ccc2n1 | 4.61 | 5.52
11 | C=CCN(Cc1ccc2nc(C)nc(O)c2c1)c1ccc(C(=O)N[C@H](CCC(=O)O)C(=O)O)s1 | 5.77 | 7.24
12 | CCN(Cc1ccc2nc(C)nc(O)c2c1)c1ncc(C(=O)N[C@H](CCC(=O)O)C(=O)O)s1 | 6.12 | 6.05
13 | CN(Cc1ccc2nc(CO)nc(O)c2c1)c1ccc(C(=O)N[C@H](CCC(=O)O)C(=O)O)s1 | 5.87 | 6.11
14 | C=CCN(Cc1ccc2nc(C)[nH]c(=O)c2c1)c1ccc(C(=O)N[C@@H](CCC(=O)O)C(=O)O)nc1 | 6.12 | 6.89
15 | C=CCN(Cc1ccc2nc(C)nc(O)c2c1)c1cnc(C(=O)N[C@H](CCC(=O)O)C(=O)O)s1 | 5.97 | 7.89
16 | CCN(Cc1ccc2nc(CF)nc(O)c2c1)c1ccc(C(=O)N[C@H](CCC(=O)O)C(=O)O)s1 | 6.03 | 6.96
17 | Cc1nc(O)c2cc(CNc3cnc(C(=O)N[C@H](CCC(=O)O)C(=O)O)s3)ccc2n1 | 5.15 | 6.55
18 | CCN(Cc1ccc2nc(C)nc(O)c2c1)c1nnc(C(=O)N[C@H](CCC(=O)O)C(=O)O)s1 | 6.03 | 5.62
19 | CCN(Cc1ccc2nc(CO)nc(O)c2c1)c1ccc(C(=O)N[C@H](CCC(=O)O)C(=O)O)s1 | 5.99 | 5.57
20 | Cc1nc(O)c2cc(CN(CC#N)c3ccc(C(=O)N[C@H](CCC(=O)O)C(=O)O)s3)ccc2n1 | 5.51 | 6.70
21 | O=C(O)CC[C@@H](NC(=O)c1ccc(N(CCF)Cc2ccc3nc(CF)nc(O)c3c2)s1)C(=O)O | 5.97 | 6.17

Results, then the compound that gave them:

Row | pIC50 (Thymidylate synthase) | pIC50 (L1210) | SMILES
22 | 6.72 | 7.70 | Cc1nc(O)c2cc(CN(CCF)c3cnc(C(=O)N[C@H](CCC(=O)O)C(=O)O)s3)ccc2n1
23 | 6.46 | 6.80 | Cc1nc2ccc(CN(C)c3ccc(C(=O)N[C@@H](CCC(=O)O)C(=O)O)nc3)cc2c(=O)[nH]1
24 | 6.60 |  | Cc1nc2ccc(CN(C)c3ccc(C(=O)N[C@@H](CCC(=O)O)C(=O)O)cc3)cc2c(=O)[nH]1
25 | 6.31 | 6.52 | CN(Cc1ccc2nc(CO)nc(O)c2c1)c1cnc(C(=O)N[C@H](CCC(=O)O)C(=O)O)s1
26 | 6.24 | 7.80 | CCN(Cc1ccc2nc(C)nc(O)c2c1)c1ccc(C(=O)N[C@H](CCC(=O)O)C(=O)O)s1
27 | 6.38 | 7.70 | Cc1nc(O)c2cc(CN(CCO)c3cnc(C(=O)N[C@H](CCC(=O)O)C(=O)O)s3)ccc2n1
28 | 6.80 | 6.85 | Cc1nc2ccc(CN(CCF)c3ccc(C(=O)N[C@@H](CCC(=O)O)C(=O)O)nc3)cc2c(=O)[nH]1
29 | 6.36 | 7.22 | C#CCN(Cc1ccc2nc(C)nc(O)c2c1)c1ccc(C(=O)N[C@H](CCC(=O)O)C(=O)O)s1
30 | 6.26 | 7.00 | Cc1nc(O)c2cc(CN(CCF)c3ccc(C(=O)N[C@H](CCC(=O)O)C(=O)O)s3)ccc2n1
31 | 6.64 | 8.10 | CCN(Cc1ccc2nc(C)nc(O)c2c1)c1cnc(C(=O)N[C@H](CCC(=O)O)C(=O)O)s1
32 | 6.64 | 8.10 | C#CCN(Cc1ccc2nc(C)nc(O)c2c1)c1cnc(C(=O)N[C@H](CCC(=O)O)C(=O)O)s1
33 | 6.82 | 6.19 | CCN(Cc1ccc2nc(C)[nH]c(=O)c2c1)c1ccc(C(=O)N[C@@H](CCC(=O)O)C(=O)O)nc1
34 | 6.59 |  | CCN(Cc1ccc2nc(C)[nH]c(=O)c2c1)c1ccc(C(=O)N[C@@H](CCC(=O)O)C(=O)O)cc1
35 | 6.66 | 7.00 | CCN(Cc1ccc2nc(CF)nc(O)c2c1)c1cnc(C(=O)N[C@H](CCC(=O)O)C(=O)O)s1
36 | 6.38 | 8.22 | Cc1nc(O)c2cc(CN(C)c3cnc(C(=O)N[C@H](CCC(=O)O)C(=O)O)s3)ccc2n1
